# MT1-MMP act inh = inhibitors of human MT1-MMP activation. P50281. GFP/RFP ratio change, % at 20 µM. AID 651647. hit rate 0.061% among 360,000. HT1080 RFP-PRO-GFP cells, GFP/RFP ratio fluorescence, overnight; percent of plate control window, DMSO zero;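 active means GFP/RFP ratio change of at least 30% with cell ATP level not reduced by more than half and red fluorescence within 50% of control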
#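 Assay system: RFP-PRO-GFP reporter HT1080 cells; read-out basis: GFP/RFP fluorescence ratio; benchmarks: DMSO wells and RFP-L50D-GFP cells; doses: 20 µM single dose, 1% DMSO; schedule: overnight cell settling, then overnight compound exposure, 37 °C, 5% CO2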
# iPSC survival up = increases survival of single human iPS cells; hiPSC single-cell survival, ATPlite luminescence; 100% = ROCK inhibitor wells, 0% = DMSO; survival enhancement, % at 20 µM; hit rate 0.044% among 360,000; in the data active means survival enhancement above about 18%;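 further: cells exposed to compounds for 16 hours before the ATP read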
# SKN-1 block = blocks SKN-1 activity in C. elegans; C. elegans VP596 Pgst-4::GFP/RFP ratio, acrylamide-induced, 24 h; hit rate 0.49% among 360,000; inhibition, % at 21.8 µM;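 active means interference check ratio from 0.5 to 1.5 plus GFP to RFP signal ratio inhibition reaching or exceeding a fixed threshold, cut at about 30% in these data, passing the limit was not always enough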
# CendR NRP1 mod = alters CendR peptide binding to human NRP-1. O14786. FAM-RPARPAR peptide binding to NRP-1, fluorescence polarization. inhibition, % at 25 µM. hit rate 0.85% among 360,000. AID 602438;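 active means inhibition or corrected inhibition above about 18%, plus a signal ratio from 0.5 to 1.5, limit read from the data, passing the limit was not always enough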
# Target sequence (O14786 whole entry, looked up): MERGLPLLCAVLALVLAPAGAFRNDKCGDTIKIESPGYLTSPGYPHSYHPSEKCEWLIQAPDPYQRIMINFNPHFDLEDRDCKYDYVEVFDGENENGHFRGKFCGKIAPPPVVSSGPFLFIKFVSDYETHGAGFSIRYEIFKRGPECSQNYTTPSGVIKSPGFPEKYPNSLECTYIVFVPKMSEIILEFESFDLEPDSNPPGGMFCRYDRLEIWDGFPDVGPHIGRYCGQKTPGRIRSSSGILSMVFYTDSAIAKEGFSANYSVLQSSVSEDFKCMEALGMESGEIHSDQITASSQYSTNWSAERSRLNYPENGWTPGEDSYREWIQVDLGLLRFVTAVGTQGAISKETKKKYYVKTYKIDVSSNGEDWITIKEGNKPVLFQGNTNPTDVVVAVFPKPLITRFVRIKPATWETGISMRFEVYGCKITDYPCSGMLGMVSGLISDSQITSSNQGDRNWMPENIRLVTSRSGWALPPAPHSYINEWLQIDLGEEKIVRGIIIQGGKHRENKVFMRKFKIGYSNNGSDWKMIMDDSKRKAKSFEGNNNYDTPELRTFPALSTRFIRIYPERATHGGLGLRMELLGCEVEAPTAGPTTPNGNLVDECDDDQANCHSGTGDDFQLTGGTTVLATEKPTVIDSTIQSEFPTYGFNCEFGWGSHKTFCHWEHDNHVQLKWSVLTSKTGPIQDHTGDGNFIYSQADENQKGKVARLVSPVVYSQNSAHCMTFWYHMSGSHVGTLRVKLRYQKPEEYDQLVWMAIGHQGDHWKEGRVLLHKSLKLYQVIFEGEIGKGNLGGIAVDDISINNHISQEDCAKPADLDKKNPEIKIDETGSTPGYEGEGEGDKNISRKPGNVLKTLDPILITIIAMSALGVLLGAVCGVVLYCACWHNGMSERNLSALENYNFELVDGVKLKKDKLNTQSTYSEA
# Hits are given with their value; n = inactive; x = no result given. Shown are actives, neighbours in structure and some others; about 1.4% of the full set was active somewhere.
SMILES,MT1-MMP act inh,iPSC survival up,SKN-1 block,CendR NRP1 mod
Clc1ccc(OCCSc2ncccn2)cc1,n,n,38.5,n
CCC(C(=O)OC(C)C(=O)Nc1ccc(Cl)cn1)c1ccccc1 (stereo not drawn),n,n,n,n
COc1ccc(Cc2nc(-c3ccc(Br)cc3)no2)cc1,n,n,n,n
NS(=O)(=O)c1ccc(CNC(=S)NCc2ccc(F)cc2)cc1,n,n,n,25
Cc1cccc(COc2ccc(S(=O)(=O)N3CCOCC3)cc2[N+](=O)[O-])c1,n,n,n,20
CCC(Sc1nc2n[nH]c(C)c2c(=N)n1-c1cccc(Cl)c1)C(=O)NCCOC (stereo not drawn),n,n,n,29
CCCC(=O)c1c[nH]c(C(=O)NCc2cccnc2)c1,n,n,n,n
CCNc1c([N+](=O)[O-])ncn1C,n,n,n,32
Cc1ccccc1NC(=O)Cc1nc(COC(=O)c2cccc(O)c2)cs1,n,n,42,n
CCCC(=O)N(CCN1CCOCC1)c1nc2c(OCC)cccc2s1,n,n,39.8,n
CCOc1ccc(-c2nnc(-c3ccccc3)o2)cc1,n,n,38,n
COc1ccc(C/C(N)=N/O)cc1,n,n,n,n
Clc1nc(-c2ccccn2)nc2scc(-c3ccccc3)c12,n,n,n,30
CC(C)(C)N(NC(=O)OCc1ccccc1)C(=O)c1ccccc1Cl,n,n,n,n
Cc1nc(SCC(=O)N2CCOCC2)c2c(=O)n(C)c(=O)n(CC(C)C)c2n1,n,n,n,24
CC(C)C[C@@H](CNCC(=O)[C@H](Cc1c[nH]c2ccccc12)NC(=O)c1[nH]cnc1C(=O)N[C@@H](C)CN)NC(=O)c1nc[nH]c1C(=O)N[C@@H](Cc1ccccc1)C(=O)O,n,n,n,n
C#CCOCCOCCOCCNc1nc(N2CCN(C(=O)[C@H](CCCCN)n3cc([C@@H](N)C(C)CC)nn3)CC2)nc(N2CCN(C(=O)[C@H](CCCCN)n3cc([C@@H](N)CC(C)C)nn3)CC2)n1 (stereo partly drawn),n,n,n,22
COc1ccc(OCc2cc(-c3ccc(Cl)cc3)no2)cc1,n,n,n,n
c1csc(-c2nc(-c3ccc(-c4ccon4)s3)no2)c1,n,n,46.5,n
Oc1ccc(Nc2nc(NCC3CCCO3)c3ccccc3n2)cc1 (stereo not drawn),n,n,n,n
Clc1ccccc1N=Nc1ccccn1,n,n,n,41.2
CCC(c1nnnn1C1CCCC1)N1CCN(Cc2ccccc2)CC1 (stereo not drawn),n,n,n,n
O=c1c2ccccc2sc2ccccc12,n,n,43,n
O=c1oc2ccc3ccccc3c2cc1-c1nnc(-c2ccccc2)o1,n,n,52,n
Cc1nnc2n(C3CCCCC3)c(=O)c3c4c(sc3n12)COC(C)(C)C4,n,21,n,n
SMILES,MT1-MMP act inh,iPSC survival up,SKN-1 block,CendR NRP1 mod
Cc1nc(SCC(=O)N2CCOCC2)c2c(=O)n(C)c(=O)n(C)c2n1,n,n,n,n
Fc1ccc(CNC(=S)NC2CCCC2)cc1,n,n,n,32
O=S(=O)(c1ccc(N2CCN(c3ccc(F)cc3)CC2)cc1)N1CCCC1,n,n,n,n
COc1cccc(N2CCN(Cc3ccco3)CC2)c1,n,n,n,n
C[C@H](NC(=O)c1nc[nH]c1C(=O)NCc1ccccc1)c1ccccc1,n,n,n,n
COc1ccc(-c2nc(-c3ccncc3)no2)cc1,n,n,n,n
NC(=O)C1CCN(C(=O)C2CCC(=O)N(CC3CCCCC3)C2)CC1 (stereo not drawn),n,n,n,18.2
N/C(=N\OC(=O)c1ccc(Cl)cc1)c1cccnc1,x,n,29,n
C/C(=N/OCc1ccc(Br)cc1)c1ccccn1,n,n,53.7,n
C[C@H](NC(=O)c1nc[nH]c1C(=O)NCc1ccc(CNC(=O)OC(C)(C)C)cc1)c1ccccc1,n,n,n,28
Cc1cc(=O)[nH]c(SCC(=O)NCC2CCCO2)n1 (stereo not drawn),n,n,n,n
Fc1ccccc1N1CCN(c2cnc3ccccc3n2)CC1,n,n,n,24.4
COc1ccnc(Oc2ccccc2)c1C(=O)N/C=N/OCc1ccc(F)cc1Cl,n,n,n,n
NC(=O)c1ccc(NC(=O)CCC(=O)c2cccs2)cc1,n,62.2,n,n
Cn1c(=O)c2c(ncn2CC(=O)OCC(=O)NCc2ccc(Cl)cc2)n(C)c1=O,n,n,n,n
COc1ccc(C(=O)O/N=C(\N)c2ccccc2)c(OC)c1,n,n,n,18
O=C(NC1CCCCC1)N(Cc1nc2ccccc2c(=O)[nH]1)C1CCCC1,n,n,n,n
COc1ccc(NC(=O)/C(Cl)=C(/Cl)S(=O)(=O)Cc2ccc(C)cc2)cn1,n,23,n,n
Cc1ccccc1C(=O)Nc1ccc2c(C#N)c3nc4ccccc4nc3n2c1,n,n,36,n
O=C(O)[C@@H]1CCCN(S(=O)(=O)c2cccc3cccnc23)C1,n,n,n,26.2
Cc1c(Cl)cccc1-c1ccc(C(=O)N2CCN(c3ccc([N+](=O)[O-])cc3)CC2)o1,n,n,n,n
O=C(Nc1ccc2oc(-c3ccccc3)nc2c1)c1cccnc1,n,n,39,n
O=C(Cn1c(-c2ccccc2Cl)nc2ccccc21)Nc1cccc(Cl)c1,n,n,n,21
COc1ccc(OC)c(N(CC(=O)N2CCCC2)S(=O)(=O)c2ccc(OC)c(OC)c2)c1,n,n,n,n
COc1ccc(C2CC(O)(c3ccccc3)Oc3cc(OC)ccc32)cc1 (stereo not drawn),n,n,n,26.4
SMILES,MT1-MMP act inh,iPSC survival up,SKN-1 block,CendR NRP1 mod
CCOC(=O)C1(C)NC(c2ccccc2F)C2C(=O)N(CC)C(=O)C21 (stereo not drawn),n,n,n,n
CC1(C(=O)NS(=O)(=O)c2ccccc2)CCN1C(=O)c1ccc(C2CCCCC2)cc1 (stereo not drawn),n,n,n,n
OCC1(CO)COC(CCc2ccccc2)=N1,n,n,n,n
CCC(OC(=O)c1ccc(S(C)(=O)=O)c([N+](=O)[O-])c1)C(=O)NC1C2CC3CC(C2)CC1C3 (stereo not drawn),n,30.0,n,n
COC(=O)CCC(=O)OC1(C)C(=O)C=C2C=C(c3ccsc3)OC=C2C1=O (stereo not drawn),n,n,n,n
CCc1ccc(O)c(N=Cc2ccccc2O)c1,n,n,n,n
CCC1(CC)C(=O)NN(c2ccccc2)C1=O,n,n,n,26.8
CSc1nc(N2CCOCC2)c2c(c1C#N)CC(C)(C)OC2,n,n,37,n
Cc1cccc(C(=O)NNC2=C(C(=O)C(F)(F)F)CCC2)c1O,n,n,n,58.2
NS(=O)(=O)c1ccc(NC(=O)CCC(=O)c2cccs2)cc1,n,n,n,n
Cc1ccnc(N2CCC(C(=O)Nc3ccc4c(c3)OCCO4)CC2)n1,n,n,n,24.8
